{"source": "paper PMC3505964", "about": "(Nucleic Acids Research, 2012)", "key": {"[1]": {"test": "pKa determination from pH-dependent UV absorption", "type": "physicochemical", "settings": "25 °C; for pKa (deprotonation at N1): free nucleoside"}, "[2]": {"settings": "cited from earlier work"}, "[3]": {"settings": "free nucleoside; cited from earlier work"}, "[4]": {"tested_on": "avian myeloblastosis virus reverse transcriptase (AMV-RT)", "test": "PAGE analysis of primer extension reactions, AMV-RT", "type": "biochemical", "settings": "single dNTPs"}, "human DNA polymerase β [5]": {"target": "T1, human DNA polymerase β (Homo sapiens, UniProt P06746)", "test": "PAGE analysis of primer extension reactions, pol β", "type": "biochemical"}, "[6]": {"tested_on": "avian myeloblastosis virus reverse transcriptase (AMV-RT)", "test": "MALDI-TOF analysis of primer extension products, AMV-RT", "type": "biochemical", "settings": "1 mM each dNTP, 20-mer products"}, "human DNA polymerase β [7]": {"target": "T1, human DNA polymerase β", "test": "MALDI-TOF analysis of primer extension products, pol β", "type": "biochemical", "settings": "1 mM each dNTP, 19-mer and 20-mer products", "summary_of_the_method": "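Unlabelled 16-mer primer (10 pmol) annealed to a 25-mer template (20 pmol; 2′-O-methylguanosine or 8-nitro-2′-O-methylguanosine) at 70°C for 20 min, then room temperature for 15 min. Final pol β was 750 nM, with 1 mM each dNTP. Incubated 37°C for 60 min, stopped at 90°C for 5 min. Desalted on C18 tips (0.1 M TEAA pH 7.0), eluted in 3-HPA/ammonium citrate matrix. Products assigned by calculated m/z against a 20-mer standard mix.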"}}}
{"compound": "CO[C@@H]1[C@H](O)[C@@H](CO)O[C@H]1n1c([N+](=O)[O-])nc2c(=O)[nH]c(N)nc21", "note": "[Compound 6b, 8-Nitro-2′-O-methylguanosine]", "values": [{"measurement": "pKa (deprotonation at N1)", "setting": "[1]", "value": 8.3}]}
{"compound": "Nc1nc2c(nc([N+](=O)[O-])n2[C@@H]2O[C@H](CO)[C@@H](O)[C@H]2O)c(=O)[nH]1", "note": "[Compound 6a, 8-Nitroguanosine]", "values": [{"measurement": "pKa (deprotonation at N1)", "setting": "[1]", "value": 8.4}, {"measurement": "half-life (hydrolytic stability)", "setting": "[2]; pH 7 and 37°C, ref one published study", "value": 0.21, "unit": "days"}]}
{"compound": "Nc1nc2c(ncn2[C@@H]2O[C@H](CO)[C@@H](O)[C@H]2O)c(=O)[nH]1", "note": "[guanosine]", "values": [{"measurement": "pKa", "setting": "[3]", "value": 9.4}]}
{"compound": "Nc1nc2c(nc([N+](=O)[O-])n2C2OC(CO)C(O)C2F)c(=O)[nH]1", "note": "(centres unmarked) [2′-fluoro, reference compound]", "values": [{"measurement": "half-life (depurination)", "setting": "[2]; pH 7.4", "value": 72, "unit": "days"}]}
{"compound": "5′-TCANCATTGGGAGTCGACATAGCGC–3′ [8-nitroG template]", "values": [{"measurement": "single dNTP most preferentially inserted", "setting": "[4]", "value": "dATP"}, {"measurement": "dCTP incorporation, level relative to the control", "setting": "human DNA polymerase β [5]; single dCTP", "value": "< 20", "unit": "%"}, {"measurement": "increase of dTTP incorporation relative to control", "setting": "human DNA polymerase β [5]; single dTTP, from a low level", "value": "around 2 fold"}]}
{"compound": "GCGTACG**CATGCG [ODN4]", "values": [{"measurement": "pKa of 8-nitro-2′-O-methylguanosine within the single-stranded oligonucleotide", "setting": "[1]; single-stranded ODN GCGTACG**CATGCG", "value": 9.1}]}
{"compound": "5′-TCANCATTGGGAGTCGACATAGCGC–3′ [control template]", "values": [{"measurement": "nucleotide incorporated opposite X in extended products", "setting": "[6]", "value": "predominantly dC"}, {"measurement": "nucleotide incorporated opposite X in extended products", "setting": "human DNA polymerase β [7]", "value": "only dC"}]}
